Reference: ChEMBL document CHEMBL5724801, “EUbOPEN Chemogenomics Library - Multiplex” (2024)
Values joined by “and” are separate entries in the source; they are usually repeats but may differ in a detail not shown here. Equal values may be shown once.

Tested on: HEK-293T
Test: Multiplex assay against HEK293T
Assay type: toxicity, cell-based
Conditions: human
How it was run: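 Live cells were stained at seeding with Hoechst33342, BioTracker Green Microtubule Cytoskeleton Dye, MitoTracker Red and Annexin V Alexa Fluor 680, then imaged on a CQ1 microscope at 37°C and 5% CO2 after compound addition. CellPathfinder machine-learning gating split cells into Hoechst high-intensity objects or normal cells. Normal cells were split into healthy, pyknosed or fragmented nuclei, and pyknosed cells into mitotic or apoptotic. Tubulin, mitochondrial-mass and membrane-permeability phenotypes are per cents of healthy-nucleus cells.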

[1] = 12 h, 1 µM, compound concentration 1 uM
[2] = 12 h, 10 µM, compound concentration 10 uM
[3] = 24 h, 1 µM, compound concentration 1 uM
[4] = 24 h, 10 µM, compound concentration 10 uM
[5] = 48 h, 1 µM, compound concentration 1 uM
[6] = 48 h, 10 µM, compound concentration 10 uM

## Cc1cc(-c2ccc3c(c2)CC[C@H]3N2CC3(CCN(C(=O)Cc4cn5cc(C)sc5n4)CC3)C2)ncn1 [PF-5190457]
[1]
  Population Apoptotic (%): 36% and 47%
  Population Fragmented Nuclei (%): 5% and 8%
  Population Healthy Nuclei (%): 83% and 72%
  Population Hoechst High Intensity Objects (%): 5% and 10%
  Population Membrane Permeable-Phenotype (%): 0%
  Population Mitochondria Different-Phenotype (%): 40% and 53%
  Population Mitotic Cells (%): 63% and 52%
  Population Normal (%): 94% and 89%
  Population Pyknosed Nuclei (%): 11% and 19%
  Population Tubulin-Different-Phenotype (%): 25% and 22%
  Total Cell Count: 418 and 258
[2]
  Population Apoptotic (%): 40% and 54%
  Population Fragmented Nuclei (%): 9% and 3%
  Population Healthy Nuclei (%): 75% and 80%
  Population Hoechst High Intensity Objects (%): 11% and 8%
  Population Membrane Permeable-Phenotype (%): 0%
  Population Mitochondria Different-Phenotype (%): 53% and 70%
  Population Mitotic Cells (%): 60% and 45%
  Population Normal (%): 88% and 91%
  Population Pyknosed Nuclei (%): 14% and 16%
  Population Tubulin-Different-Phenotype (%): 37% and 40%
  Total Cell Count: 455 and 322
[3]
  Population Apoptotic (%): 21% and 45%
  Population Fragmented Nuclei (%): 8% and 11%
  Population Healthy Nuclei (%): 77% and 78%
  Population Hoechst High Intensity Objects (%): 2% and 7%
  Population Membrane Permeable-Phenotype (%): 0% and 1%
  Population Mitochondria Different-Phenotype (%): 24% and 35%
  Population Mitotic Cells (%): 78% and 54%
  Population Normal (%): 97% and 92%
  Population Pyknosed Nuclei (%): 13% and 9%
  Population Tubulin-Different-Phenotype (%): 16% and 11%
  Total Cell Count: 549 and 352
[4]
  Population Apoptotic (%): 25% and 36%
  Population Fragmented Nuclei (%): 10% and 5%
  Population Healthy Nuclei (%): 75% and 81%
  Population Hoechst High Intensity Objects (%): 5% and 6%
  Population Membrane Permeable-Phenotype (%): 1% and 0%
  Population Mitochondria Different-Phenotype (%): 28% and 51%
  Population Mitotic Cells (%): 74% and 63%
  Population Normal (%): 94% and 93%
  Population Pyknosed Nuclei (%): 14% and 13%
  Population Tubulin-Different-Phenotype (%): 30% and 23%
  Total Cell Count: 638 and 425
[5]
  Population Apoptotic (%): 25% and 39%
  Population Fragmented Nuclei (%): 14% and 12%
  Population Healthy Nuclei (%): 79% and 80%
  Population Hoechst High Intensity Objects (%): 1% and 3%
  Population Membrane Permeable-Phenotype (%): 1%
  Population Mitochondria Different-Phenotype (%): 18% and 21%
  Population Mitotic Cells (%): 74% and 60%
  Population Normal (%): 98% and 96%
  Population Pyknosed Nuclei (%): 5% and 6%
  Population Tubulin-Different-Phenotype (%): 9% and 10%
  Total Cell Count: 873 and 531
[6]
  Population Apoptotic (%): 24% and 46%
  Population Fragmented Nuclei (%): 14% and 13%
  Population Healthy Nuclei (%): 77% and 78%
  Population Hoechst High Intensity Objects (%): 2% and 4%
  Population Membrane Permeable-Phenotype (%): 0%
  Population Mitochondria Different-Phenotype (%): 27% and 32%
  Population Mitotic Cells (%): 76% and 53%
  Population Normal (%): 97% and 95%
  Population Pyknosed Nuclei (%): 8%
  Population Tubulin-Different-Phenotype (%): 20%
  Total Cell Count: 927 and 520

## C[C@H](N)COC(=O)[C@@H](CCCCN)NC(=O)Cc1c(-c2ccc3ccccc3c2)[nH]c2c1ccc1ccccc12
[1]
  Population Apoptotic (%): 22% and 51%
  Population Fragmented Nuclei (%): 6% and 8%
  Population Healthy Nuclei (%): 82% and 74%
  Population Hoechst High Intensity Objects (%): 8%
  Population Membrane Permeable-Phenotype (%): 0%
  Population Mitochondria Different-Phenotype (%): 37% and 65%
  Population Mitotic Cells (%): 77% and 48%
  Population Normal (%): 91%
  Population Pyknosed Nuclei (%): 10% and 16%
  Population Tubulin-Different-Phenotype (%): 27% and 30%
  Total Cell Count: 458 and 291
[2]
  Population Apoptotic (%): 41% and 61%
  Population Fragmented Nuclei (%): 7% and 5%
  Population Healthy Nuclei (%): 78%
  Population Hoechst High Intensity Objects (%): 11% and 7%
  Population Membrane Permeable-Phenotype (%): 0%
  Population Mitochondria Different-Phenotype (%): 60% and 72%
  Population Mitotic Cells (%): 58% and 38%
  Population Normal (%): 88% and 93%
  Population Pyknosed Nuclei (%): 14% and 16%
  Population Tubulin-Different-Phenotype (%): 54% and 50%
  Total Cell Count: 435 and 343
[3]
  Population Apoptotic (%): 25% and 54%
  Population Fragmented Nuclei (%): 9% and 7%
  Population Healthy Nuclei (%): 77% and 80%
  Population Hoechst High Intensity Objects (%): 4% and 7%
  Population Membrane Permeable-Phenotype (%): 0% and 1%
  Population Mitochondria Different-Phenotype (%): 24% and 47%
  Population Mitotic Cells (%): 75% and 45%
  Population Normal (%): 95% and 92%
  Population Pyknosed Nuclei (%): 12%
  Population Tubulin-Different-Phenotype (%): 19% and 25%
  Total Cell Count: 638 and 352
[4]
  Population Apoptotic (%): 41% and 48%
  Population Fragmented Nuclei (%): 6% and 9%
  Population Healthy Nuclei (%): 78% and 80%
  Population Hoechst High Intensity Objects (%): 6% and 7%
  Population Membrane Permeable-Phenotype (%): 0%
  Population Mitochondria Different-Phenotype (%): 57% and 54%
  Population Mitotic Cells (%): 58% and 51%
  Population Normal (%): 93% and 92%
  Population Pyknosed Nuclei (%): 14% and 10%
  Population Tubulin-Different-Phenotype (%): 45% and 42%
  Total Cell Count: 539 and 439
[5]
  Population Apoptotic (%): 15% and 37%
  Population Fragmented Nuclei (%): 13% and 11%
  Population Healthy Nuclei (%): 78% and 79%
  Population Hoechst High Intensity Objects (%): 4%
  Population Membrane Permeable-Phenotype (%): 2% and 0%
  Population Mitochondria Different-Phenotype (%): 16% and 29%
  Population Mitotic Cells (%): 84% and 62%
  Population Normal (%): 95%
  Population Pyknosed Nuclei (%): 7% and 9%
  Population Tubulin-Different-Phenotype (%): 13% and 17%
  Total Cell Count: 963 and 540
[6]
  Population Apoptotic (%): 27% and 32%
  Population Fragmented Nuclei (%): 13% and 14%
  Population Healthy Nuclei (%): 78% and 79%
  Population Hoechst High Intensity Objects (%): 6% and 4%
  Population Membrane Permeable-Phenotype (%): 0%
  Population Mitochondria Different-Phenotype (%): 44% and 43%
  Population Mitotic Cells (%): 72% and 67%
  Population Normal (%): 93% and 95%
  Population Pyknosed Nuclei (%): 7% and 6%
  Population Tubulin-Different-Phenotype (%): 33% and 35%
  Total Cell Count: 781 and 681
